A short description of test [1]: inhibitors of TNFa-induced NFkB p65 translocation, primary screen, imaging, HUVEC, MLSMR starter and 10KST1 sets (AID 438;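 active means inhibition above 20% together with a positive visual image hit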;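 further: compound added about 3h40 before a 20 min TNFalpha stimulation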;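 on inhibition: signal is the nuclear over cytoplasmic p65 intensity ratio per well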). Particulars: HUVEC TNFa-induced p65 nuclear translocation; cell count: measured here: nuclei count (cytotoxicity indicator), at 2.08 µM; inhibition: at 2 µM, stronger effect = higher value, 0% TNFa-plus-vehicle, 100% no-TNFa wells.
A short description of test [2]: endothelial E-selectin expression blockers – imaging, HUVEC, immunofluorescence, MLSMR starter and 10KST1 sets, primary screen (AID 487;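 active means visually confirmed hit in the image check and inhibition above 20%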;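 on inhibition: signal is fraction of cell area covered by stained E-selectin grains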;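 on nuclei count: 100% = median nuclei count of all wells on the same plate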). Particulars: HUVEC TNFalpha-induced E-selectin immunofluorescence imaging, at 2 µM; inhibition: stronger effect = higher value; nuclei count: measured here: cell number, toxicity.
Test [3] can be described thus: Primary imaging screen for DUSP6 inhibitors that restore phospho-Erk in transfected HeLa cells, chemical complementation (AID 609;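 active means compounds giving at least 50% inhibition in the cell-based MKP-3 phosphatase rescue imaging test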;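 on inhibition: phospho-Erk level distribution per well compared with pooled transfected vehicle control wells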). Particulars: HeLa MKP-3 transfected, phospho-Erk imaging KS statistic, at 10 µM, cells stimulated with TPA for 15 min.
Test [4] concerns the target Dual specificity protein phosphatase 6 (Homo sapiens) (UniProt Q16828). The description is as above. The following applies: HeLa MKP-3 transfected, phospho-Erk imaging KS statistic; at 10 µM; stronger effect = higher value; cells stimulated with TPA for 15 min.
In test [5] the target is Voltage-gated potassium channel subunit beta-2 (Rattus norvegicus) (UniProt P62483). In words: inhibitors of rat Kvbeta2 reductase activity – biochemical, NADPH fluorescence, primary screen (AID 622;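 active means fluorescence slope higher than the sample average by over 3 SD, cut at about -0.22 in these data, passing the limit was not always enough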;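 further: slope of raw intensity against log time taken from 70 to 1610 s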). The following applies: recombinant KvBeta, 4-cyanobenzaldehyde reduction, at 10 µM, stronger effect = higher value.
Test [6] shares this target. In words: enhancers of rat Kvbeta2 NADPH turnover – biochemical, NADPH fluorescence, primary screen (AID 623).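 Further: fluorescence intensity change per second fitted from 20 to 320 s.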 The following applies: Recombinant KvBeta, NADPH fluorescence decrease slope, 10 min; at 10 µM; stronger effect = lower value.
The target in test [7] is Muscarinic acetylcholine receptor M4 (Homo sapiens) (UniProt P08173). In words: M4-linked GIRK flux change, two-sided – cell-based, HEK293 M4/GIRK, thallium flux, BTC-AM, M4 allosteric agonist project, primary screen (AID 625;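 active means fluorescence slope after compound addition differing from the mean of all tested samples at 99.7% confidence, mostly higher but some lower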;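 further: thallium influx through GIRK channels coupled to M4 in HEK293 cells with BTC-AM dye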). The following applies: at 10 µM, actives lie on both sides. The method, boiled down:
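Material – HEK293 cells with M4 receptor and GIRK channels · Buffer or medium – pH 7.3 thallium assay buffer · Doses – one dose, 10 µM final · Timing – cells overnight at 37 °C, BTC-AM loading 1 h, reads 2 min total · Measured by – kinetic fluorescence with BTC-AM dye · Controls – carbachol and DMSO controls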

A short description of test [8]: inhibitors of larval lipid processing in zebrafish, primary screen, whole organism, PED6 fluorescence, gall bladder and intestine (AID 686;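 active means a full or partial loss of lipid-probe fluorescence in the fish gall bladder, intestine or both, judged by eye; inactive means no fluorescence loss, or compound toxic to the fish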;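 further: larvae 5 to 7 days old with five fish per well; signal comes from phospholipase A2 cleavage of quenched PED6 carried via bile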). Particulars: Zebrafish larvae PED6 lipid processing, fluorescence scoring; screened at 20 µM (by protocol). The essentials: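 system = live zebrafish larvae aged 5-7 days, whole organism | probe or stimulus = ingested quenched lipid PED6 at 100 nM | doses = 20 µM single dose | timing = overnight exposure | detection = fluorescence microscopy with visual scoring of gall bladder and intestine | read-out = visual per-well fluorescence inhibition score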

A short description of test [9]: loss of swimming-algae plug formation – whole organism, Chlamydomonas reinhardtii, WT vs cilia-less mutant, absorbance, 96-well, primary screen (AID 463189;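 active means inhibition at or above 50% relative to wild type and mutant plate controls; inactive means inhibition below 50%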;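 further: 0% = wild type cc124 cells in DMSO and 100% = ciliumless bld1 mutant cells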). The following applies: Chlamydomonas reinhardtii gravitaxis, OD600 absorbance, 2 days; at 10 µM; stronger effect = higher value.
The mark [10] stands for this setting: measured here: cell density z-score.
Where [11] appears, read: measured here: nuclear c-Myc green intensity z-score.
[12] abbreviates: measured here: nuclear pErk red intensity z-score, stronger effect = higher value.

Active and inactive are the calls of the source.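 How the source made its calls, unless noted: active means NADPH fluorescence slope more negative than the mean of all samples by about 3 SD, 99.7% confidence; inactive means the rest.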

The values below come from PubChem BioAssay.

Muscarinic acetylcholine receptor M4 (Homo sapiens), sequence (P08173 whole entry, looked up): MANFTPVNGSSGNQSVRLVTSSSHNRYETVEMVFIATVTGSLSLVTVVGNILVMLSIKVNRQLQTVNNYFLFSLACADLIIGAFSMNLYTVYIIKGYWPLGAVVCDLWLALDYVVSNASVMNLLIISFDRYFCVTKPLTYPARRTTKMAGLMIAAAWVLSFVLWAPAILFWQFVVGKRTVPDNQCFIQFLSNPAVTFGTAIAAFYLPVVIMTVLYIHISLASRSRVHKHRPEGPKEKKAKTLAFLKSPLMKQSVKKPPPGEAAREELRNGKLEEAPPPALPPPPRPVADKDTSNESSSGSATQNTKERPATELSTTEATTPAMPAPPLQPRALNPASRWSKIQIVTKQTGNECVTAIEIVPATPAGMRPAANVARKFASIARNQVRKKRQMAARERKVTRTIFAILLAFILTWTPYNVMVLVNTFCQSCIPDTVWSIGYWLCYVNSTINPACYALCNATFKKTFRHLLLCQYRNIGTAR
Voltage-gated potassium channel subunit beta-2 (Rattus norvegicus), sequence (P62483 whole entry, looked up): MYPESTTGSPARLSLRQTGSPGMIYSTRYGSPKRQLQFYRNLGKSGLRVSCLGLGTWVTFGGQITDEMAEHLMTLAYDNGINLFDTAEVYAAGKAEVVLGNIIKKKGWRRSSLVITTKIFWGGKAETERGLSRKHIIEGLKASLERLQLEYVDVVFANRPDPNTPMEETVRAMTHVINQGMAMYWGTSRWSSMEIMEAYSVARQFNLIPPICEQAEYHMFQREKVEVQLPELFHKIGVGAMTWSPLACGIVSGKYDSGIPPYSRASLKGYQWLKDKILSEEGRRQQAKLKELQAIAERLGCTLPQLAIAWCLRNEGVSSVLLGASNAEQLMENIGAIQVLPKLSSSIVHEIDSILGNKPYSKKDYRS
Dual specificity protein phosphatase 6 (Homo sapiens), sequence (Q16828 whole entry, looked up): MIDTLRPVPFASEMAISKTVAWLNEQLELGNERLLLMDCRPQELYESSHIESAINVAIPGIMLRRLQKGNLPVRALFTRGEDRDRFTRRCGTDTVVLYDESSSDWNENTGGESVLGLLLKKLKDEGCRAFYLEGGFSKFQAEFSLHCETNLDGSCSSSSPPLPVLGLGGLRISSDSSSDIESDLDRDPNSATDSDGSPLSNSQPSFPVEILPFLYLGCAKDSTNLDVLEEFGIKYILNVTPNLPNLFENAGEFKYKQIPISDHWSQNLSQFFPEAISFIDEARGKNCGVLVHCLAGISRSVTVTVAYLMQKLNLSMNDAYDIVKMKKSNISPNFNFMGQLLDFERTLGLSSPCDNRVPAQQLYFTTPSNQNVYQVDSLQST

Usually inhibition stands for the change of the read-out against control, counted positive when it falls. Take `Cc1nn(CCO)c2c1C(=O)CCC2`: the cell count in test [1] is 514. Also, the inhibition in test [1] was -5.8% (inactive); in [2], -16.6% (inactive); in test [4] it was 5.95% (inactive); in test [9], -6.32% (inactive). Further, in test [2], the nuclei count came out at 166%. Besides, the z-score in test [3] (setting [10]) is 1.33; in test [3] (setting [11]) it was -0.18; in [3] (setting [12]), -0.238. For the same compound, the fluorescence slope in [5] is -0.382 (inactive); in test [7], 0.00488 (inactive). In addition, in test [6], the NADPH fluorescence slope is -2.1e-05 (inactive). Moreover, the call in test [8] was inactive.

Regarding `O=C(O)C1CC(=O)N(Cc2cccs2)C1` (centres undefined), the cell count in test [1] stood at 557. Further, the inhibition in [1] was -4.7% (inactive); in test [2], -73.2% (inactive); in [4], 17.8% (inactive); in test [9] it was -9.05% (inactive). Moreover, in test [2], the nuclei count is 165%. The z-score is 0.677 in [3] (setting [10]), 0.857 in test [3] (setting [11]) and -1.54 in [3] (setting [12]). The fluorescence slope is -0.404 (inactive) in test [5] and 0.00636 (inactive) in test [7]. For the same compound, the NADPH fluorescence slope in [6] is -3e-05 (inactive). In addition, the compound was classed as inactive in test [8].

As to `Nc1c2c(nc3ccccc13)N(C1CCCCC1)CC2`, the cell count in test [1] amounted to 670. Also, the inhibition in test [1] was 21.3% (inactive); in test [2], 7.4% (inactive); in test [4], -15.1% (inactive); in [9], 62.2% (active). This compound also gave a nuclei count in test [2] of 98.7%. The z-score is -0.086 in test [3] (setting [10]), 0.000792 in [3] (setting [11]) and -0.245 in test [3] (setting [12]). In addition, the fluorescence slope in test [5] was -0.46 (inactive); in test [7], 0.00444 (inactive). In addition, the NADPH fluorescence slope in test [6] was -2.9e-05 (inactive). Also, the call in test [8] was inactive.

Turning to `COC(=O)CCc1c(C)[nH]c(=S)[nH]c1=O`, the cell count in [1] amounted to 364. For the same compound, the inhibition in [1] was -0.7% (inactive); in [2] it was -74.5% (inactive); in [4], -4.78% (inactive); in test [9], -5.54% (inactive). For the same compound, the nuclei count in test [2] came out at 111%. Moreover, the z-score in test [3] (setting [10]) is -0.296; in test [3] (setting [11]), -0.397; in [3] (setting [12]), -1.03. In addition, the fluorescence slope is -0.521 (inactive) in test [5] and 0.00625 (inactive) in [7]. In addition, the NADPH fluorescence slope in test [6] was -2.4e-05 (inactive). Also, the compound was called inactive in [8].

In the case of `CCOC(=O)c1[nH]c2ccccc2c1N=C(C)N(CC)CC`, the cell count in test [1] is 643. The inhibition was -7% (inactive) in test [1], -113% (inactive) in test [2], 11.9% (inactive) in [4] and -5.79% (inactive) in test [9]. Also, in [2], the nuclei count was determined as 160%. Also, the z-score in test [3] (setting [10]) is -1.18; in test [3] (setting [11]), 2.66; in test [3] (setting [12]), 0.345. For the same compound, the figures for the fluorescence slope in test [5] and in [7] were -0.521 (inactive) and 0.00643 (inactive), respectively. For the same compound, the NADPH fluorescence slope in test [6] is -3.5e-05 (inactive). Moreover, the call in [8] was inactive.

Take `CCCCN(CCCC)C(=O)CSc1nnc2n(C)c(=O)c3c4c(sc3n12)CCCC4`: in [1], the cell count is 496. Moreover, the inhibition in test [1] was -18.2% (inactive); in test [2], -94.2% (inactive); in [4] it was 7.93% (inactive); in [9] it was 84% (active). This compound returned a nuclei count in test [2] of 142%. Besides, the z-score in test [3] (setting [10]) is 2.28; in test [3] (setting [11]), -1.51; in [3] (setting [12]), -0.0585. The fluorescence slope was -0.463 (inactive) in test [5] and 0.00616 (inactive) in test [7]. Besides, in test [6], the NADPH fluorescence slope is -4.6e-05 (inactive). For the same compound, the compound was called inactive in test [8].

With `CCOC(=O)c1[nH]c2ccc(C)cc2c1N`, the cell count in test [1] is 678. Also, the inhibition is -29.2% (inactive) in test [1], -53.9% (inactive) in test [2], -5.95% (inactive) in test [4] and -1.56% (inactive) in [9]. The compound also showed a nuclei count in test [2] of 207%. For the same compound, the z-score is -1.62 in test [3] (setting [10]), 0.0814 in [3] (setting [11]) and 1.41 in test [3] (setting [12]). Besides, the fluorescence slope in test [5] is -0.46 (inactive); in test [7], 0.00561 (inactive). Moreover, the NADPH fluorescence slope in [6] was -4.7e-05 (inactive). Also, in test [8], the result was inactive.

Consider `CCCn1nnc(NC(=O)c2cc(Br)cc(Br)c2OC)n1`, for which the cell count in test [1] was determined as 391. Further, the inhibition is -1.7% (inactive) in test [1], -24.1% (inactive) in test [2], 20.2% (inactive) in test [4] and 8.4% (inactive) in [9]. In test [2], the nuclei count was found to be 127%. The z-score was determined as 0.877 in [3] (setting [10]), 0.738 in test [3] (setting [11]) and 0.427 in [3] (setting [12]). Also, the fluorescence slope in [5] is -0.463 (inactive); in test [7], 0.00469 (inactive). Also, the NADPH fluorescence slope in test [6] was -0.000102 (inactive). Also, the compound was classed as inactive in test [8].

As to `N#Cc1nc(COc2ccc(Br)cc2)oc1NCCN1CCOCC1`, the cell count in [1] was determined as 510. The inhibition in [1] is -5.5% (inactive); in [2], -38.7% (inactive); in test [4], 7.7% (inactive); in [9], -13.6% (inactive). Also, the nuclei count in test [2] is 169%. Further, the z-score in test [3] (setting [10]) came out at 0.361; in test [3] (setting [11]) it was 0.776; in test [3] (setting [12]) it was 1.07. The fluorescence slope in test [5] is -0.432 (inactive); in test [7] it was 0.00542 (inactive). For the same compound, the NADPH fluorescence slope in [6] is -4.4e-05 (inactive). Moreover, the result in test [8] was inactive.

In the case of `CCOC(=O)c1c(N)sc(=S)c2c1CCC2`, the cell count in test [1] was determined as 618. The inhibition in test [1] is -6.2% (inactive); in test [2] it was -92.1% (inactive); in [4] it was -11.4% (inactive); in test [9], 15% (inactive). Further, the nuclei count in test [2] is 139%. Moreover, the z-score in test [3] (setting [10]) was 0.668; in test [3] (setting [11]), -0.746; in test [3] (setting [12]) it was -1.03. Further, the fluorescence slope in test [5] is -0.467 (inactive); in [7], 0.00293 (inactive). Moreover, the NADPH fluorescence slope in test [6] was -0.000294 (inactive). Also, the call in test [8] was inactive.

For `CCCc1nc2n[nH]c(N)c2c2c1CCCC2`, the cell count in test [1] is 478. Also, the inhibition in [1] is -12.3% (inactive); in test [2], -64.3% (inactive); in test [4], -2.09% (inactive); in test [9] it was -1.38% (inactive). In [2], this compound gave a nuclei count of 118%. The z-score was -0.479 in [3] (setting [10]), -0.89 in [3] (setting [11]) and -1.19 in [3] (setting [12]). Also, the fluorescence slope in test [5] was -0.48 (inactive); in [7], 0.00548 (inactive). In addition, the NADPH fluorescence slope in test [6] is -0.000102 (inactive). Also, in test [8], the result was inactive.

As for `Cc1cc(=O)oc2ccc(OCC(=O)N3CCc4ccccc43)cc12`, the cell count in test [1] turned out to be 630. Further, the inhibition in test [1] was -1.2% (inactive); in test [2], -32.9% (inactive); in [4], -2.29% (inactive); in test [9], 1.65% (inactive). This compound yielded a nuclei count in [2] of 180%. For the same compound, the z-score is -1.93 in [3] (setting [10]), 0.803 in test [3] (setting [11]) and 1.57 in test [3] (setting [12]). Besides, the fluorescence slope is -0.478 (inactive) in test [5] and 0.00705 (inactive) in [7]. Further, in [6], the NADPH fluorescence slope was -7.1e-05 (inactive). The result in test [8] was inactive.

Turning to `CCn1c(SCC(=O)NCc2ccco2)nnc1-c1ccc(N)cc1`, the cell count in test [1] stood at 669. Besides, the inhibition in [1] was -1% (inactive); in test [2] it was 19.4% (inactive); in test [4] it was -3.95% (inactive); in test [9], 6.36% (inactive). This compound also came in with a nuclei count in test [2] of 189%. Besides, the results for the z-score in test [3] (setting [10]), in test [3] (setting [11]) and in test [3] (setting [12]) were -0.439, 0.193 and -0.177, respectively. Moreover, the results for the fluorescence slope in [5] and in [7] were -0.491 (inactive) and 0.00557 (inactive), respectively. The NADPH fluorescence slope in test [6] is -4.4e-05 (inactive). In addition, the outcome in [8] was inactive.
